Source: ChEMBL document CHEMBL3400112, “Design, syntheses, and pharmacological characterization of 17-cyclopropylmethyl-3,14β-dihydroxy-4,5α-epoxy-6α-(isoquinoline-3'-carboxamido)morphinan analogues as opioid receptor ligands” (Bioorg Med Chem, 2015)
Activity calls are given as the source filed them. No cut-off for these calls is given here.

What was measured:
Mus musculus [1] = organism: Mus musculus; assay: Selectivity ratio of Ki for mouse DOR to Ki for mouse MOR
Mus musculus [2] = organism: Mus musculus; assay: Selectivity ratio of Ki for mouse KOR to Ki for mouse MOR
[3] = biological target: T1, Kappa-type opioid receptor (Mus musculus, UniProt P33534); assay: Displacement of [3H]diprenorphine from mouse KOR expressed in CHO cells after […]; type: cell-based
Mu-type opioid receptor [4] = biological target: T2, Mu-type opioid receptor (Mus musculus, UniProt P42866); assay: Stimulation of mouse MOR expressed in CHO cells after […] by [35S]GTPgammaS binding assay; type: functional, cell-based
Mu-type opioid receptor [5] = biological target: T2, Mu-type opioid receptor; assay: Displacement of [3H]naloxane from mouse MOR expressed in CHO cells after […]; type: cell-based
[6] = biological target: Mu-type opioid receptor (Mus musculus) (UniProt P42866); assay: Stimulation of mouse MOR expressed in CHO cells after […] by [35S]GTPgammaS binding assay relative to DAMGO; type: functional, cell-based
[7] = biological target: T3, Delta-type opioid receptor (Mus musculus, UniProt P32300); assay: Displacement of [3H]naltrindole from mouse DOR expressed in CHO cells after […]; type: cell-based
Mus musculus [8] = assay: Antinociceptive activity in Swiss-Webster mouse at 10 mg/kg, sc after 20 mins by warm water tail-flick test relative to control; type: functional; details: route subcutaneous
Mus musculus [9] = assay: Reversal of morphine-induced antinociceptive activity in Swiss-Webster mouse at 1 mg/kg, sc administered 5 mins prior to morphine challenge measured after 20 mins by warm water tail-flick test relative to control; type: functional
Mus musculus [10] = organism: Mus musculus; assay: Selectivity ratio of EC50 for mouse KOR to EC50 for mouse MOR
[11] = biological target: Delta-type opioid receptor (Mus musculus) (UniProt P32300); assay: Agonist activity at mouse DOR expressed in CHO cells after […] by [35S]GTPgammaS binding assay relative to SNC80; type: functional, cell-based
[12] = biological target: T3, Delta-type opioid receptor; assay: Agonist activity at mouse DOR expressed in CHO cells after […] by [35S]GTPgammaS binding assay; type: functional, cell-based
[13] = biological target: T1, Kappa-type opioid receptor; assay: Agonist activity at mouse KOR expressed in CHO cells after […] by [35S]GTPgammaS binding assay; type: functional, cell-based
[14] = biological target: Delta-type opioid receptor (Mus musculus) (UniProt P32300); assay: Agonist activity at mouse DOR expressed in CHO cells after […] by [35S]GTPgammaS binding assay relative to naltrexone; type: functional, cell-based
Mus musculus [15] = assay: Induction of escape jumps in Swiss-Webster mouse at 30 mg/kg, sc measured after 3 mins up to 20 mins; type: organism-based; set-up: dose 30 mg/kg, route subcutaneous; details: in vivo
How it was run: (§1)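 After 72 h and 30 min habituation in an observation chamber, withdrawal was precipitated by s.c. test agent. Escape jumps and wet-dog shakes counted over 20 min, starting within 3 min of dosing; at least six mice per dose.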

Mus musculus [16] = assay: Induction of wet-dog shakes in Swiss-Webster mouse at 30 mg/kg, sc measured after 3 mins up to 20 mins; type: organism-based; set-up: dose 30 mg/kg, route subcutaneous; details: in vivo; how it was run: as §1
[17] = biological target: Kappa-type opioid receptor (Mus musculus) (UniProt P33534); assay: Agonist activity at mouse KOR expressed in CHO cells after […] by [35S]GTPgammaS binding assay relative to (+/-)-trans-U50488; type: functional, cell-based
Mu-type opioid receptor [18] = biological target: T4, Mu-type opioid receptor (Homo sapiens, UniProt P35372); assay: Agonist activity at human MOR expressed in CHO cells assessed as increase in intracellular Ca2+ level after 30 mins by microplate reader analysis; type: functional, cell-based
How it was run: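 Gαqi5-transfected hMOR-CHO cells (DMEM/F12, 10% FBS, hygromycin B, 37 °C/5% CO2), plated 4 h post-transfection, grown 24 h, loaded 30 min with Fluo-4 AM plus probenecid in HBSS:HEPES. Test agent at varying concentrations in triplicate added after 15 s of reading. Fluorescence 494/516 nm over 120 s; at least three independent experiments.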

Mus musculus [19] = assay: Reversal of morphine-induced antinociceptive activity in Swiss-Webster mouse assessed as wet-dog shakes at 30 to 100 mg/kg, sc measured after 3 mins up to 20 mins; type: functional, organism-based; how it was run: as §1
Mus musculus [20] = organism: Mus musculus; assay: Selectivity ratio of EC50 for mouse DOR to EC50 for mouse MOR
Mus musculus [21] = assay: Reversal of morphine-induced antinociceptive activity in Swiss-Webster mouse assessed as escape jumps at 30 to 100 mg/kg, sc measured after 3 mins up to 20 mins; type: functional, organism-based; how it was run: as §1
Mus musculus [22] = assay: Reversal of morphine-induced antinociceptive activity in sc dosed Swiss-Webster mouse administered 5 mins prior to morphine challenge measured after 20 mins by warm water tail-flick test relative to control; type: functional
Mu-type opioid receptor [23] = biological target: T4, Mu-type opioid receptor; assay: Antagonist activity at human MOR expressed in CHO cells assessed as inhibition of DAMGO-induced increase in intracellular Ca2+ level incubated for 15 mins prior to DAMGO addition by microplate reader analysis; type: functional, cell-based
[24] = biological target: T1, Kappa-type opioid receptor; assay: Partial agonist activity at mouse KOR expressed in CHO cells after […] by [35S]GTPgammaS binding assay; type: functional, cell-based
Mus musculus [25] = assay: Antinociceptive activity in sc dosed Swiss-Webster mouse after 20 mins by warm water tail-flick test relative to control; type: functional

T2 sequence (P42866 whole entry): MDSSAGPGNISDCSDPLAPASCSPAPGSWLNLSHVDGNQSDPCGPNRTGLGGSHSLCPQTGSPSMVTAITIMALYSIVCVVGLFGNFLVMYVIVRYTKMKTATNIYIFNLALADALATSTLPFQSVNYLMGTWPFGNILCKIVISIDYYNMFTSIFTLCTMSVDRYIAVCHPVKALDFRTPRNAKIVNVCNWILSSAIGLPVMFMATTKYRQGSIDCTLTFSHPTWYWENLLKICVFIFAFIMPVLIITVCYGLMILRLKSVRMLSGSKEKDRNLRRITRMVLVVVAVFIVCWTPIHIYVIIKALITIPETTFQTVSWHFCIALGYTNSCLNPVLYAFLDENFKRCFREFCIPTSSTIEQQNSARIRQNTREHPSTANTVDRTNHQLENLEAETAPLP
Mu-type opioid receptor (Mus musculus), sequence (P42866 whole entry): as above
T1 sequence (P33534 whole entry): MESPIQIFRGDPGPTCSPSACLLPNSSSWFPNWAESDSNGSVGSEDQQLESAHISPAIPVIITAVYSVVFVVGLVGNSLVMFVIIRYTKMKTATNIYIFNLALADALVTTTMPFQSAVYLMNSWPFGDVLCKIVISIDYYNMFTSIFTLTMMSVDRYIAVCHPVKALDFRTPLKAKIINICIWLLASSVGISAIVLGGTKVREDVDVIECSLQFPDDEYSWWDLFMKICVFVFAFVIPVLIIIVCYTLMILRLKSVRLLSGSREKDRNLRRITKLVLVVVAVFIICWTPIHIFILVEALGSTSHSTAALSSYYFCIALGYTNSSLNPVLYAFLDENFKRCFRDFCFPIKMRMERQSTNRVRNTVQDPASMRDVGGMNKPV
Delta-type opioid receptor (Mus musculus), sequence (P32300 whole entry): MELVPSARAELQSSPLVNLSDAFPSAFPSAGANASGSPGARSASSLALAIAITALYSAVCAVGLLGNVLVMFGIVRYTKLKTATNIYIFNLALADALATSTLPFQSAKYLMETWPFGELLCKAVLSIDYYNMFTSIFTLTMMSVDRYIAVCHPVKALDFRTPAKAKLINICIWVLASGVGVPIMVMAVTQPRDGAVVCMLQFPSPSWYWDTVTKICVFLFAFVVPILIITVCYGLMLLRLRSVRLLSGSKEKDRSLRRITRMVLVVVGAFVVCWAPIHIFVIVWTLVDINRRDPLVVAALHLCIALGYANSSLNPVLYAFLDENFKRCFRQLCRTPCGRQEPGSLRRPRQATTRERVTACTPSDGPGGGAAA
T3 sequence (P32300 whole entry): as above
T4 sequence (P35372 whole entry): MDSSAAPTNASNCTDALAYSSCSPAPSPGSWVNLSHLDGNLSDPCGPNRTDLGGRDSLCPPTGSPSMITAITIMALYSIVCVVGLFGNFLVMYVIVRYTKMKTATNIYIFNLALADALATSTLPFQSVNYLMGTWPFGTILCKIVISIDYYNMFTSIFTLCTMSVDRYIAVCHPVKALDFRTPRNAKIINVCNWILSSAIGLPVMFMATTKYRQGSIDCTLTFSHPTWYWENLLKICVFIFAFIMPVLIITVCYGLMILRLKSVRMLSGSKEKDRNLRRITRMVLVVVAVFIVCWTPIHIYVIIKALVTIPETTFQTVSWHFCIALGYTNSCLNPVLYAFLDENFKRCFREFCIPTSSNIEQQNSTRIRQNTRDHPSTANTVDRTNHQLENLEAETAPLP
Kappa-type opioid receptor (Mus musculus), sequence (P33534 whole entry): as the sequence (P33534 whole entry) above

SMILES: O=C(N[C@H]1CC[C@@]2(O)[C@H]3Cc4ccc(O)c5c4[C@@]2(CCN3CC2CC2)[C@H]1O5)c1nc(Cl)c2ccccc2c1O
- Ratio Ki (Mus musculus [1]): 25
- Ratio Ki (Mus musculus [2]): 24

SMILES: CN1Cc2ccccc2C[C@H]1C(=O)N[C@H]1CC[C@@]2(O)[C@H]3Cc4ccc(O)c5c4[C@@]2(CCN3CC2CC2)[C@H]1O5
- Ratio Ki (Mus musculus [1]): 2.3
- Ratio Ki (Mus musculus [2]): 3.2

SMILES: O=C(Cc1cc2ccccc2cn1)N[C@H]1CC[C@@]2(O)[C@H]3Cc4ccc(O)c5c4[C@@]2(CCN3CC2CC2)[C@H]1O5
- Ratio Ki (Mus musculus [1]): 0.9
- Ratio Ki (Mus musculus [2]): 10

SMILES: CN(C)c1ccc2c(c1)CN(C)C(C(=O)N[C@H]1CC[C@@]3(O)[C@H]4Cc5ccc(O)c6c5[C@@]3(CCN4CC3CC3)[C@H]1O6)C2 (some centres not stated)
- Ratio Ki (Mus musculus [1]): 2.7
- Ratio Ki (Mus musculus [2]): 2.5
- Ki [3]: 4.91 nM
- EC50 (Mu-type opioid receptor [4]): 11.4 nM
- Ki (Mu-type opioid receptor [5]): 1.79 nM
- Emax [6]: 26.2%
- Ki [7]: 4.5 nM

SMILES: N#Cc1nc(C(=O)N[C@H]2CC[C@@]3(O)[C@H]4Cc5ccc(O)c6c5[C@@]3(CCN4CC3CC3)[C@H]2O6)cc2ccccc12
- Ratio Ki (Mus musculus [1]): 10
- Ratio Ki (Mus musculus [2]): 131
- MPE (Mus musculus [8]): 56.9%

SMILES: O=C(N[C@H]1CC[C@@]2(O)[C@H]3Cc4ccc(O)c5c4[C@@]2(CCN3CC2CC2)[C@H]1O5)c1cc2ccc([N+](=O)[O-])cc2cn1
- Ratio Ki (Mus musculus [1]): 4.5
- Ratio Ki (Mus musculus [2]): 16
- Ki [3]: 16 nM
- EC50 (Mu-type opioid receptor [4]): 42.7 nM
- Ki (Mu-type opioid receptor [5]): 3.6 nM
- Emax [6]: 13.4%
- Ki [7]: 55.3 nM
- Activity (Mus musculus [9]): inactive

SMILES: O=C(N[C@H]1CC[C@@]2(O)[C@H]3Cc4ccc(O)c5c4[C@@]2(CCN3CC2CC2)[C@H]1O5)c1ncc2ccccc2n1
- Ratio Ki (Mus musculus [1]): 4.6
- Ratio Ki (Mus musculus [2]): 71

SMILES: O=C(CCc1cc2ccccc2cn1)N[C@H]1CC[C@@]2(O)[C@H]3Cc4ccc(O)c5c4[C@@]2(CCN3CC2CC2)[C@H]1O5
- Ratio Ki (Mus musculus [1]): 2.4
- Ratio Ki (Mus musculus [2]): 12

SMILES: O=C(N[C@H]1CC[C@@]2(O)[C@H]3Cc4ccc(O)c5c4[C@@]2(CCN3CC2CC2)[C@H]1O5)c1cc2cc([N+](=O)[O-])ccc2cn1
- Ratio Ki (Mus musculus [1]): 4.9
- Ratio EC50 (Mus musculus [10]): 2
- Ratio Ki (Mus musculus [2]): 16
- Emax [11]: 67.7%
- Ki [3]: 27.9 nM
- EC50 [12]: 108 nM
- EC50 [13]: 62.6 nM
- Ratio [14]: 10
- Activity (Mus musculus [15]): Non-toxic
- Activity (Mus musculus [16]): Non-toxic
- EC50 (Mu-type opioid receptor [4]): 31.5 nM
- Emax [17]: 21.1%
- Ki (Mu-type opioid receptor [5]): 5.7 nM
- Emax [6]: 12.5%
- Activity (Mu-type opioid receptor [18]): inactive
- Activity (Mus musculus [19]): inactive
- Ratio EC50 (Mus musculus [20]): 3.4
- Activity (Mus musculus [21]): inactive
- Ki [7]: 94.7 nM
- AD50 (Mus musculus [22]): 0.92 mg/kg
- IC50 (Mu-type opioid receptor [23]): 2730 nM
- inhibition (Mu-type opioid receptor [23]): Dose-dependent effect
- MPE (Mus musculus [9]; route subcutaneous): 8.9%

SMILES: COc1c(C(=O)N[C@H]2CC[C@@]3(O)[C@H]4Cc5ccc(O)c6c5[C@@]3(CCN4CC3CC3)[C@H]2O6)nc(Cl)c2ccccc12
- Emax [11]: 54.8%
- EC50 [12]: 32.6 nM
- Activity (Mu-type opioid receptor [18]): inactive
- EC50 [24]: 26.4 nM
- ED50 (Mus musculus [25]): 0.73 mg/kg
- IC50 (Mu-type opioid receptor [23]): 23.7 nM
- inhibition (Mu-type opioid receptor [23]): Dose-dependent effect

SMILES: O=C(N[C@H]1CC[C@@]2(O)[C@H]3Cc4ccc(O)c5c4[C@@]2(CCN3CC2CC2)[C@H]1O5)c1ncc2ccccc2c1O
- MPE (Mus musculus [8]): <20%

SMILES: CN(C)c1ccc2cc(C(=O)N[C@H]3CC[C@@]4(O)[C@H]5Cc6ccc(O)c7c6[C@@]4(CCN5CC4CC4)[C@H]3O7)ncc2c1
- Ratio Ki (Mus musculus [1]): 20
- Ratio Ki (Mus musculus [2]): 16
- Ki [3]: 88 nM
- EC50 (Mu-type opioid receptor [4]): 4.7 nM
- Ki (Mu-type opioid receptor [5]): 4.4 nM
- Emax [6]: 6.32%
- Ki [7]: 68.6 nM
- Activity (Mus musculus [9]): inactive

SMILES: COc1cc2cnc(C(=O)N[C@H]3CC[C@@]4(O)[C@H]5Cc6ccc(O)c7c6[C@@]4(CCN5CC4CC4)[C@H]3O7)cc2cc1OC
- Ratio Ki (Mus musculus [1]): 4.6
- Ratio Ki (Mus musculus [2]): 5.2
- Ki [3]: 61 nM
- EC50 (Mu-type opioid receptor [4]): 85.2 nM
- Ki (Mu-type opioid receptor [5]): 13.4 nM
- Emax [6]: 14%
- Ki [7]: 69.2 nM

SMILES: O=C(CNC(=O)c1cc2ccccc2cn1)N[C@H]1CC[C@@]2(O)[C@H]3Cc4ccc(O)c5c4[C@@]2(CCN3CC2CC2)[C@H]1O5
- Ratio Ki (Mus musculus [1]): 0.2
- Ratio Ki (Mus musculus [2]): 3.4

SMILES: Cc1nc(C(=O)N[C@H]2CC[C@@]3(O)[C@H]4Cc5ccc(O)c6c5[C@@]3(CCN4CC3CC3)[C@H]2O6)cc2ccccc12
- MPE (Mus musculus [8]): <20%

SMILES: O=C(N[C@H]1CC[C@@]2(O)[C@H]3Cc4ccc(O)c5c4[C@@]2(CCN3CC2CC2)[C@H]1O5)c1cc2ccccc2cn1
- Emax [11]: 53.5%
- EC50 [12]: 98.6 nM
- EC50 [13]: 10.9 nM
- Emax [17]: 13.1%
- AD50 (Mus musculus [22]): 0.45 mg/kg
